The text below walks through data of PubChem BioAssay.

Assay [1] is described as follows: Her2 expression decrease, cell viability multiplex – SKBR3 breast tumor cells, AlphaScreen, ATP viability, primary screen (AID 461;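 active means Her2 level under about 52% in both replicate screens, with viability over 70% of control, limit read from the data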;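 on Her2 level: lower value means less Her2 protein in the cells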;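 on viability: percent of carrier control wells set as 100% viability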). As to conditions: SKBR3 Her2 protein level, 18-24 h, measured here: SKBR3 viability, ATP luminescence, at 10 µM. Background: In Alpha technology, singlet oxygen from a donor bead excites a nearby acceptor bead.
The target in assay [2] is Receptor tyrosine-protein kinase erbB-2 (Homo sapiens) (UniProt P04626). The assay is described as above. As to conditions: 18-24 h, at 10 µM, stronger effect = lower value.
Receptor tyrosine-protein kinase erbB-2 (Homo sapiens), sequence (P04626 whole entry, looked up): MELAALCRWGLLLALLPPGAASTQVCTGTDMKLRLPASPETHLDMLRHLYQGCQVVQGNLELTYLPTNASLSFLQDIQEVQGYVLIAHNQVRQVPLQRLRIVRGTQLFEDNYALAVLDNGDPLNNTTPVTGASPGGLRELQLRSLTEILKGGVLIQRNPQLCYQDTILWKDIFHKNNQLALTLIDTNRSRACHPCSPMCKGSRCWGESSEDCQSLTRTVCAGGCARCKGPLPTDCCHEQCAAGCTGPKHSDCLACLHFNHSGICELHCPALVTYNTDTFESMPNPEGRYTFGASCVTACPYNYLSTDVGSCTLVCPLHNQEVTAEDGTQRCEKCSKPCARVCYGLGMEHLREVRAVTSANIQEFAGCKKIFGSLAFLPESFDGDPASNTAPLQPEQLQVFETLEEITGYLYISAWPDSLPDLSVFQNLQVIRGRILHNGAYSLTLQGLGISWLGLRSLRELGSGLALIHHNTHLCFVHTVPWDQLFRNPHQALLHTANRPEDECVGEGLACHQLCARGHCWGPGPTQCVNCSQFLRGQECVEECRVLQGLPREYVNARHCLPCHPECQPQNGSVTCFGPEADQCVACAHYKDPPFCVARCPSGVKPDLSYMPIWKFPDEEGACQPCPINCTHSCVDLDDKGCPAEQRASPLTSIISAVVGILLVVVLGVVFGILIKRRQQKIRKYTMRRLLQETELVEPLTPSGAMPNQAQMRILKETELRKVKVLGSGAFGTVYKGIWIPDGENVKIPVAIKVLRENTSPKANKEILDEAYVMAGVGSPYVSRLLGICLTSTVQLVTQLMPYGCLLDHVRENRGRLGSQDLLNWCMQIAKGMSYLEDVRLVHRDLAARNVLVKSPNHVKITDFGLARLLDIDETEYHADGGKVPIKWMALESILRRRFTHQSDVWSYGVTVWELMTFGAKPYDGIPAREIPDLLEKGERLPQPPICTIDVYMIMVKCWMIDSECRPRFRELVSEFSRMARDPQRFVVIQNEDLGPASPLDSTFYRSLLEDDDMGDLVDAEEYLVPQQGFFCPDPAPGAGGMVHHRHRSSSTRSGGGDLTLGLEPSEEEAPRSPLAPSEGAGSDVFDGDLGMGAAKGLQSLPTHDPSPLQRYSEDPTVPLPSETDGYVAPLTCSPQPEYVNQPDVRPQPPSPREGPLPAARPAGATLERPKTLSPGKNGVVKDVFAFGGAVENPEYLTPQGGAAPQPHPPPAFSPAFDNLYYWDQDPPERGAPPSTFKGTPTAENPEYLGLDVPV
A short description of assay [3]: reduced viability of SK-BR-3 breast cancer cells – cell-based, 24 h, human, pilot screen (AID 572;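 active means viability at or below 10% of carrier control in both of two separate runs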;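 further: compound exposure lasted between 18 and 24 h rather than exactly 24 h; 100% = carrier-treated control wells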). As to conditions: SK-BR-3 viability, CellTiter-Glo luminescence, at 10 µM, stronger effect = lower value. A general note: In ATP-based viability assays light output follows the ATP content of the culture.
A short description of assay [4]: HUVEC growth inhibition – cell-based, human, primary screen (AID 575;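 active means viability at or below 30% in both replicate assays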;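 further: 100% = median of untreated cell wells with 0.1% DMSO on each plate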). Conditions: HUVEC proliferation, CellTiter-Glo luminescence, 72 h; at 10 µM; stronger effect = lower value. In outline:
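Test system: primary human umbilical vein endothelial cells. Quantity: 1250 cells/well. Compound: single 10 µM dose, 0.1% DMSO, from 5x medium stock. Timing: 72 h treatment at 37 °C. Detection: ATP-based CellTiter-Glo luminescent read. Benchmarks: vehicle and MePR control wells. Format: 384-well plates coated with collagen.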

Assay [5] in a line: H69AR cell proliferation blockers – human, duplicate replicates, primary screen (AID 580;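 active means viability at or under a set limit in both replicates, limit being median viability minus 3 SD, cut at about 48% in these data, passing the limit was not always enough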;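 further: 100% = mean luminescence of untreated wells and 0% = no signal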). Conditions: H69AR lung tumor cells viability, ATP luminescence, 72 h; at 10 µM; stronger effect = lower value.
Assay [6] can be described thus: MRP1 drug-resistance reversers in H69AR cells – cell-based, doxorubicin co-treatment, pilot screen (AID 601;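 active means viability loss from added drug above about 55%, and viability with drug at most 40%, in both replicates, limit read from the data, passing the limit was not always enough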). As to conditions: CellTiter-Glo, 72 h, at 10 µM; for differential viability (reversal): stronger effect = higher value.
Assay [7] is described as follows: yeast transport mutant growth inhibition pilot in 384-well plates, post-Golgi transport modulator project (AID 636; in the data active means inhibition above about 31%). Conditions: absorbance 615 nm, about 18 h, stronger effect = higher value.
Assay [8] in a line: growth suppression of yeast trafficking mutant, preliminary HTS, modulators of trafficking downstream of Golgi apparatus project, 1536-format plate, OD 615 nm (AID 637). Conditions: yeast transport mutant growth, absorbance 615 nm, 18 h; stronger effect = higher value.
The mark [9] stands for this setting: H69AR cells + 2 uM doxorubicin, measured here: viability with 2 uM doxorubicin, stronger effect = lower value.
Where [10] appears, read: H69AR cells, compound alone cytotoxicity.

Molecules are shown by their SMILES. Active and inactive are the calls of the source. Unless noted, no stated cut-off is given here; in the data, active means inhibition above about 30%; inactive means the rest.

One may read the viability as a read-out of living cells in per cent, often relative to untreated cells. As a reminder, the inhibition is the drop in the measured response relative to a control, in per cent. In the case of `COc1ccc2nc(NC(=O)c3ccoc3C)sc2c1`, the viability is 99% in assay [1]; 99% (inactive) in assay [3]; 23.9% (active) in assay [4]; 26.1% (active) in assay [5]; 39.8% in assay [6] (setting [9]); 26.1% in assay [6] (setting [10]). Besides, the Her2 level in assay [2] was 87.5% (inactive). Further, the differential viability (reversal) in assay [6] (H69AR cells + 2 uM doxorubicin) is -13.7% (inactive). Moreover, the figures for the inhibition in assay [7] and in assay [8] were -3.82% (inactive) and 6.33% (inactive), respectively.
For the compound `Cc1c(C(=O)OC(C)C)[nH]c2c1C(=O)CCC2`, the viability in assay [1] was 96.5%; in assay [3], 96.5% (inactive); in assay [4], 102% (inactive); in assay [5], 106% (inactive); in assay [6] (setting [9]) it was 93%; in assay [6] (setting [10]), 106%. In addition, in assay [2], the Her2 level is 104% (inactive). Also, the differential viability (reversal) in assay [6] (H69AR cells + 2 uM doxorubicin) is 12.9% (inactive). Further, the inhibition in assay [7] was 0.39% (inactive); in assay [8], -6.29% (inactive).
`O=C(CSc1ncnc2sc3c(c12)CCCCC3)NCc1ccco1`: the viability is 92.5% in assay [1]; 92.5% (inactive) in assay [3]; 41.3% (inactive) in assay [4]; 18% (active) in assay [5]; 70.1% in assay [6] (setting [9]); 18% in assay [6] (setting [10]). In addition, the Her2 level in assay [2] was 61% (inactive). Further, in assay [6] (H69AR cells + 2 uM doxorubicin), the differential viability (reversal) is -52.1% (inactive). Further, the inhibition is -2.63% (inactive) in assay [7] and -3.65% (inactive) in assay [8].
In the case of `O=C(CSC1=NC(=O)C(Cc2ccccc2)C(=O)N1)NC1CCCCC1` (stereo not given), the viability is 100% in assay [1]; 100% (inactive) in assay [3]; 87.8% (inactive) in assay [4]; 91.7% (inactive) in assay [5]; 83.2% in assay [6] (setting [9]); 91.7% in assay [6] (setting [10]). In addition, the Her2 level in assay [2] was 118% (inactive). The differential viability (reversal) in assay [6] (H69AR cells + 2 uM doxorubicin) is 8.56% (inactive). For the same compound, the inhibition is -0.53% (inactive) in assay [7] and 23.1% (inactive) in assay [8].
With `O=C(O)CC1SC(=Nc2cccc(C(F)(F)F)c2)NC1=O` (stereo not given), the viability in assay [1] was 111%; in assay [3], 111% (inactive); in assay [4], 104% (inactive); in assay [5] it was 103% (inactive); in assay [6] (setting [9]), 93.2%; in assay [6] (setting [10]), 103%. Further, in assay [2], the Her2 level was 94.5% (inactive). For the same compound, in assay [6] (H69AR cells + 2 uM doxorubicin), the differential viability (reversal) is 9.34% (inactive). For the same compound, the figures for the inhibition in assay [7] and in assay [8] were -1.45% (inactive) and 1.29% (inactive), respectively.
As to `CC(C)Cc1nc(S(=O)(=O)c2ccc(Cl)cc2)c(N2CCOCC2)o1`, the viability in assay [1] was 128%; in assay [3] it was 128% (inactive); in assay [4], 87.8% (inactive); in assay [5] it was 90.7% (inactive); in assay [6] (setting [9]), 90.1%; in assay [6] (setting [10]), 90.7%. In addition, in assay [2], the Her2 level was 94.5% (inactive). Further, the differential viability (reversal) in assay [6] (H69AR cells + 2 uM doxorubicin) was 0.63% (inactive). The figures for the inhibition in assay [7] and in assay [8] were -5.06% (inactive) and 1.75% (inactive), respectively.
For the compound `COc1cc2c(cc1OC)C(c1cccnc1)CC(=O)N2` (stereo not given), the viability in assay [1] was 106%; in assay [3], 106% (inactive); in assay [4] it was 82.2% (inactive); in assay [5], 97.4% (inactive); in assay [6] (setting [9]), 88.7%; in assay [6] (setting [10]), 97.4%. Besides, the Her2 level in assay [2] was 95% (inactive). Also, the differential viability (reversal) in assay [6] (H69AR cells + 2 uM doxorubicin) is 8.69% (inactive). In addition, the inhibition in assay [7] is -1.73% (inactive); in assay [8], -0.98% (inactive).
For the compound `O=C(O)c1c[nH]c2ccc(S(=O)(=O)N3CCN(c4ccc(F)cc4)CC3)cc2c1=O`, the viability in assay [1] was 93.5%; in assay [3] it was 93.5% (inactive); in assay [4], 91.6% (inactive); in assay [5], 93.7% (inactive); in assay [6] (setting [9]), 82.8%; in assay [6] (setting [10]), 93.7%. Also, in assay [2], the Her2 level is 124% (inactive). In assay [6] (H69AR cells + 2 uM doxorubicin), the differential viability (reversal) is 10.9% (inactive). The inhibition is 0.53% (inactive) in assay [7] and -6.45% (inactive) in assay [8].
For `O=C(c1cnsn1)N1CCN(c2ccccn2)CC1`, the viability was 122% in assay [1]; 122% (inactive) in assay [3]; 100% (inactive) in assay [4]; 102% (inactive) in assay [5]; 91.7% in assay [6] (setting [9]); 102% in assay [6] (setting [10]). Besides, in assay [2], the Her2 level was 75% (inactive). For the same compound, the differential viability (reversal) in assay [6] (H69AR cells + 2 uM doxorubicin) is 10.7% (inactive). Also, the inhibition in assay [7] was -0.66% (inactive); in assay [8], -5.87% (inactive).
With `COc1ccc(CCNC(=O)c2cnc3scc(C)n3c2=O)cc1OC`, the viability in assay [1] is 78%; in assay [3] it was 78% (inactive); in assay [4], 90.4% (inactive); in assay [5], 94.8% (inactive); in assay [6] (setting [9]), 92.9%; in assay [6] (setting [10]), 94.8%. Further, in assay [2], the Her2 level was 89% (inactive). Further, the differential viability (reversal) in assay [6] (H69AR cells + 2 uM doxorubicin) was 1.87% (inactive). Besides, the figures for the inhibition in assay [7] and in assay [8] were -6.27% (inactive) and 2% (inactive), respectively.
As to `O=C(CN1C(=O)c2ccccc2C1=O)NCC1COc2ccccc2O1` (stereo not given), the viability in assay [1] is 98%; in assay [3] it was 98% (inactive); in assay [4], 95.1% (inactive); in assay [5], 102% (inactive); in assay [6] (setting [9]), 97.1%; in assay [6] (setting [10]), 102%. Further, in assay [2], the Her2 level was 110% (inactive). In addition, in assay [6] (H69AR cells + 2 uM doxorubicin), the differential viability (reversal) was 5.31% (inactive). Besides, the inhibition in assay [7] is 2.11% (inactive); in assay [8], 12.5% (inactive).
For `Cc1ccc(S(=O)(=O)NC(=O)c2cc(C)n(CCCn3ccnc3)c2C)cc1`, the viability was 101% in assay [1]; 101% (inactive) in assay [3]; 94.2% (inactive) in assay [4]; 90.7% (inactive) in assay [5]; 87.8% in assay [6] (setting [9]); 90.7% in assay [6] (setting [10]). For the same compound, the Her2 level in assay [2] was 84% (inactive). Besides, the differential viability (reversal) in assay [6] (H69AR cells + 2 uM doxorubicin) is 2.88% (inactive). In addition, the results for the inhibition in assay [7] and in assay [8] were -7.2% (inactive) and 0.82% (inactive), respectively.
With `COc1ccc(C(=O)NCCn2ccc3ccccc32)c(OC)c1`, the viability in assay [1] was 95%; in assay [3], 95% (inactive); in assay [4], 88.7% (inactive); in assay [5], 87.7% (inactive); in assay [6] (setting [9]), 87.9%; in assay [6] (setting [10]), 87.7%. Besides, in assay [2], the Her2 level was 81% (inactive). For the same compound, the differential viability (reversal) in assay [6] (H69AR cells + 2 uM doxorubicin) was -0.23% (inactive). Further, the inhibition in assay [7] is -6.49% (inactive); in assay [8], 1.11% (inactive).
With `O=C(Cn1cnc2c(oc3ccccc32)c1=O)N1CCN(c2ccccc2)CC1`, the viability is 95% in assay [1]; 95% (inactive) in assay [3]; 91.6% (inactive) in assay [4]; 84.9% (inactive) in assay [5]; 87.7% in assay [6] (setting [9]); 84.9% in assay [6] (setting [10]). Also, the Her2 level in assay [2] was 91.5% (inactive). Also, the differential viability (reversal) in assay [6] (H69AR cells + 2 uM doxorubicin) was -2.86% (inactive). The inhibition in assay [7] is -0.66% (inactive); in assay [8], 3.65% (inactive).
As for `O=c1c2nnn(Cc3ccc(Cl)cc3)c2ncn1Cc1ccc(F)cc1`, the viability in assay [1] was 124%; in assay [3], 124% (inactive); in assay [4], 65.6% (inactive); in assay [5] it was 94.6% (inactive); in assay [6] (setting [9]), 87.1%; in assay [6] (setting [10]), 94.6%. In assay [2], the Her2 level was 89.5% (inactive). Moreover, in assay [6] (H69AR cells + 2 uM doxorubicin), the differential viability (reversal) was 7.53% (inactive). For the same compound, the inhibition in assay [7] is -9.86% (inactive); in assay [8], 1.75% (inactive).
As for `CS(=O)(=O)N1CCCC(C(=O)NCCCN2CCc3ccccc3C2)C1` (stereo not given), the viability in assay [1] is 93%; in assay [3] it was 93% (inactive); in assay [4], 102% (inactive); in assay [5], 95.1% (inactive); in assay [6] (setting [9]), 87.8%; in assay [6] (setting [10]), 95.1%. The Her2 level in assay [2] was 102% (inactive). Moreover, the differential viability (reversal) in assay [6] (H69AR cells + 2 uM doxorubicin) was 7.38% (inactive). Further, the inhibition in assay [7] is -0.91% (inactive); in assay [8], -8.89% (inactive).
